From ChEMBL document CHEMBL4665714 (Bioorg Med Chem Lett, 2020)
Active and inactive are the calls of the source. The rule behind the calls is not given here.

How the values were obtained:
[1] = biological target: Retinoid isomerohydrolase (Bos taurus, UniProt Q28175); assay: (§1) Inhibition of RPE65 in bovine RPE microsomes assessed as reduction in 11-cis-retinol production using all-trans-retinol as substrate pre-incubated with enzyme for 5 mins followed by further incubation with all-trans-retinol for 1 hr by normal phase HPLC analysis; set-up: species or system Retina, Microsome
Retinoid isomerohydrolase, sequence (Q28175 whole entry): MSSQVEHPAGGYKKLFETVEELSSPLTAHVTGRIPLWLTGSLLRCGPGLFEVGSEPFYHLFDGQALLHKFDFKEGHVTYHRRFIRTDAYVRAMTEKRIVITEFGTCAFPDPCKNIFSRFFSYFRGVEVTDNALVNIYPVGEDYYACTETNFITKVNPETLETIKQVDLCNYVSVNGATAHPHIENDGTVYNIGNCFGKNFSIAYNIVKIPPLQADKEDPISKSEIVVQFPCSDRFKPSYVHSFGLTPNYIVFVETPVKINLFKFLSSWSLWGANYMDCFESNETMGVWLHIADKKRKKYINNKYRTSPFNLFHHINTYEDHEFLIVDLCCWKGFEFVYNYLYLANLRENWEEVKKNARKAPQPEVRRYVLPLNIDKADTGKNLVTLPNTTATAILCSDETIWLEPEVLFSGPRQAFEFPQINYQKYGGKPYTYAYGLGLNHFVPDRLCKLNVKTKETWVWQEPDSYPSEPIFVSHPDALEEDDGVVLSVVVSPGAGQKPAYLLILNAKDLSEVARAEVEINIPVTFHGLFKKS
Summary of the method: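 All-trans-retinol added to the enzyme mixture and incubated 1 h at 37 °C. Quenched with methanol and extracted into hexane. Inhibition taken from the fall in 11-cis-retinol production.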

[2] = tested on: ARPE-19; assay: Cytoprotective activity against human ARPE-19 cells assessed as reduction in all-trans-retinal induced cytotoxicity at 18 to 90 uM incubated for 6 hrs in presence of all-trans-retinal by CellTiter-Glo luminescent cell viability assay; assay type: functional, cell-based; details: dose microM 18-90, time 6.0 hrs
[3] = biological target: Retinoid isomerohydrolase (Bos taurus) (UniProt Q28175); assay: as §1, with “Potency index, ratio of (R)-MB001 EC50 to test compound EC50 for inhibition” for “Inhibition”; details: Retina, Microsome, time 65.0 min
Retinoid isomerohydrolase (Bos taurus), sequence (Q28175 2-533 limits assumed): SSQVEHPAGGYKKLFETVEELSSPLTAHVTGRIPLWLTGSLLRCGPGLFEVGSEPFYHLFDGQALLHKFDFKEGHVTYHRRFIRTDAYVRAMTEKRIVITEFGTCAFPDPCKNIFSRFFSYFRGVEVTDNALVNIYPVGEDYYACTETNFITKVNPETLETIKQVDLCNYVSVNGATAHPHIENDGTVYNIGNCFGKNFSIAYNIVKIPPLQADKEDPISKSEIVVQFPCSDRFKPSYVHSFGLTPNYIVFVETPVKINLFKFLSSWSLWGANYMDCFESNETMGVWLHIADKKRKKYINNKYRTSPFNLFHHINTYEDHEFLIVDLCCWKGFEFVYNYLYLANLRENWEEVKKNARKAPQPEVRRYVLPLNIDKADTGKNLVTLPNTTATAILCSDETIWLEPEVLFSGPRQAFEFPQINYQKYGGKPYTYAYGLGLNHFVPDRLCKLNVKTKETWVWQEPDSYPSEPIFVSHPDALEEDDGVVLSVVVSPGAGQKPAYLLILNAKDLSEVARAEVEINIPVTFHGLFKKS

[4] = tested on: ARPE-19; assay: Cytoprotective activity against human ARPE-19 cells assessed as reduction in all-trans-retinal induced cytotoxicity by measuring cell surveillance rate at 90 uM incubated for 6 hrs in presence of all-trans-retinal by CellTiter-Glo luminescent cell viability assay relative to control; assay type: functional
Summary of the method: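 ARPE-19 (human RPE line) cells given test agent at 18, 45 or 90 μM together with all-trans-retinal 385 μM. Incubated 6 h at 37 °C, then viability read by CellTiter-Glo luminescence. Mean ±SE, n=3, t-test.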

EC50 [1] [nM] | Ratio EC50 [3] | SMILES | Activity [2] | Activity [4] [%]
323 |  | CC1=C(COc2cccc([C@H](O)CCN)c2)C(C)(C)CCC1 | Active | 
166 |  | NCCC(O)c1cccc(OCC(CCCF)CCCF)c1 (racemic) [listing 1 of 2 here] |  | 
 | 2 | NCCC(O)c1cccc(OCC(CCCF)CCCF)c1 (racemic) [listing 2 of 2 here] | Active | 
196 |  | NCCC(O)c1cccc(OCC(CCCF)CCCF)c1 (stereo in doubt; 14) [listing 1 of 2 here] |  | 100
 | 2 | NCCC(O)c1cccc(OCC(CCCF)CCCF)c1 (stereo in doubt; 14) [listing 2 of 2 here] | Active | 
